Results taken from ChEMBL document CHEMBL2203225, “Dehydrozingerone, a structural analogue of curcumin, induces cell-cycle arrest at the G2/M phase and accumulates intracellular ROS in HT-29 human colon cancer cells” (J Nat Prod, 2012).
Activity calls are given as the source filed them. The calls are words filed in the database; no cut-off is given here.

How the values were obtained:
HT-29 [1] = test: Cell cycle arrest in human HT-29 cells assessed as ROS-stimulated accumulation at G2/M phase at 62.5 to 250 uM after 24 hrs by propidium iodide based FACS flow cytometry
HT-29 [2] = test: Induction of ROS generation in human HT-29 cells at > 250 uM after 24 hrs by FACS flow cytometry; assay type: functional, cell-based
HT-29 [3] = test: Cytotoxicity against human HT-29 cells assessed as growth inhibition after 72 hrs by WST-8 assay; assay type: functional
Summary of the method: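 Viability read by WST-8 (Cell Counting Kit-8) after 72 h incubation of HT-29 cells with compound. Cells cultured in DMEM with 10% FBS at 37 °C, 5% CO₂. Means ± SD, n = 3.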

HT-29 [4] = test: Cell cycle arrest in human HT-29 cells assessed as ROS-stimulated accumulation at G2/M phase after 24 hrs by propidium iodide based FACS flow cytometry in presence of MnTBAP; assay type: functional
Summary of the method: (§1)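 HT-29 cells grown in DMEM with 10% FBS and 2 mM glutamine at 37 °C, 5% CO₂, treated 24 h, then permeabilized with 0.1% Triton X-100. Stained with 100 μg/mL propidium iodide and analysed for G1, S and G2/M fractions by FACSCalibur flow cytometry. Data are means ± SD, n = 3, versus 0.1% DMSO control.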

HT-29 [5] = test: Cell cycle arrest in human HT-29 cells assessed as ROS-stimulated accumulation at G2/M phase after 24 hrs by propidium iodide based FACS flow cytometry in presence of L-ascorbic acid; assay type: functional
Summary of the method: as §1

HT-29 [6] = test: Cytotoxicity against human HT-29 cells assessed as dead cells at 500 uM after 72 hrs by […]; assay type: functional
Summary of the method: (§2)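 HT-29 colon cancer cells grown in DMEM with 10% FBS, 2 mM glutamine, penicillin and streptomycin at 37 °C, 5% CO2. Cells exposed to compound or vehicle (0.1% DMSO) for 72 h. Live and dead cells were counted by ViaCount staining on a Guava EasyCyte Plus flow cytometer, and percent dead cells was calculated. Mean ± SD, n = 3.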

HT-29 [7] = test: Cell cycle arrest in human HT-29 cells transfected with p21 siRNA assessed as accumulation at G2/M phase at 500 uM after 24 hrs by propidium iodide based FACS flow cytometry; assay type: functional
Summary of the method: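 HT-29 cells transiently transfected for 24 h with 10 nM p21 or negative-control siRNA using Lipofectamine RNAiMAX, alongside 24 h exposure to 500 μM or 0.1% DMSO. Cells were PI-stained and cell-cycle phases quantified by flow cytometry. Means ± SD, n = 3, versus DMSO-treated control.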

HT-29 [8] = test: Cytotoxicity against human HT-29 cells assessed as dead cells at GI70 concentration after 72 hrs by WST-8 assay; assay type: functional
Summary of the method: as §2

HT-29 [9] = test: Cell cycle arrest in human HT-29 cells assessed as ROS-stimulated increase in p21 at 250 to 500 uM after 24 hrs by Western blotting in presence of N-acetyl-L-cysteine; assay type: functional, cell-based
HT-29 [10] = test: Cell cycle arrest in human HT-29 cells assessed as ROS-stimulated accumulation at G2/M phase after 24 hrs by propidium iodide based FACS flow cytometry in presence of alpha-tocopherol; assay type: functional
Summary of the method: as §1

HCT-15 [11] = test: Cell cycle arrest in human HCT15 cells assessed as ROS-stimulated accumulation at G2/M phase after 24 hrs by propidium iodide based FACS flow cytometry in presence of N-acetyl-L-cysteine; assay type: functional
HT-29 [12] = test: Cell cycle arrest in human HT-29 cells assessed as accumulation at G2/M phase at 250 uM after 24 hrs by propidium iodide based FACS flow cytometry; assay type: functional
Summary of the method: (§3)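 HT-29 cells exposed 24 h to 125, 250 or 500 μM, with 0.1% DMSO as vehicle control. Permeabilized with 0.1% Triton X-100, stained with 100 μg/mL PI and analysed by FACSCalibur for G1/S/G2/M percentages. Means ± SD, n = 3; significance tested against DMSO control.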

HCT-116 [13] = test: Cell cycle arrest in human HCT116 cells assessed as ROS-stimulated accumulation at G2/M phase after 24 hrs by propidium iodide based FACS flow cytometry in presence of N-acetyl-L-cysteine; assay type: functional
HT-29 [14] = test: Upregulation of CDK1 gene expression in human HT-29 cells at 125 to 500 uM after 24 hrs by Western blotting; assay type: functional, cell-based
Summary of the method: (§4)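 HT-29 cells treated 24 h or given 0.1% DMSO, then lysed in 50 mM Tris-HCl with 1% SDS and protease inhibitors. Blots were blocked in 5% skim milk/TBST for 1 h at RT and probed with primary antibody for 1 h at RT. Detection by ECL, with β-actin as loading control.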

HCT-116 [15] = test: Cell cycle arrest in human HCT116 cells assessed as ROS-stimulated accumulation at G2/M phase after 24 hrs by propidium iodide based FACS flow cytometry in presence of alpha-tocopherol; assay type: functional
HT-29 [16] = test: Cell cycle arrest in human HT-29 cells assessed as ROS-stimulated accumulation at G2/M phase at 125 to 500 uM after 24 hrs by propidium iodide based FACS flow cytometry in presence of N-acetyl-L-cysteine; assay type: functional
Summary of the method: as §1

HT-29 [17] = test: Upregulation of Cyclin B gene expression in human HT-29 cells at 125 to 500 uM after 24 hrs by Western blotting; assay type: functional, cell-based
Summary of the method: as §4

HT-29 [18] = test: Upregulation of p21 gene expression in human HT-29 cells assessed as decrease in phosphorylated CDK1 at Thr161 at 500 uM after 24 hrs by Western blotting; assay type: functional, cell-based
Summary of the method: as §4

HT-29 [19] = test: Cell cycle arrest in human HT-29 cells assessed as ROS-stimulated accumulation at G2/M phase after 24 hrs by propidium iodide based FACS flow cytometry in presence of SOD; assay type: functional
Summary of the method: as §1

WI-38 [20] = test: Cell cycle arrest in human WI38 cells assessed as ROS-stimulated accumulation at G2/M phase at 250 uM after 24 hrs by propidium iodide based FACS flow cytometry in presence of N-acetyl-L-cysteine; conditions: wi-38, 24 h
HT-29 [21] = test: Cell cycle arrest in human HT-29 cells assessed as accumulation at G2/M phase at > 250 uM after 24 hrs by propidium iodide based FACS flow cytometry relative to control; assay type: functional
Summary of the method: as §3

HT-29 [22] = test: Cytotoxicity against human HT-29 cells assessed as dead cells at 1000 uM after 72 hrs by […]; assay type: functional
Summary of the method: as §2

WI-38 [23] = test: Cytotoxicity against human WI38 cells assessed as growth inhibition after 72 hrs by WST-8 assay; assay type: cell-based; conditions: wi-38, 72 h
HCT-15 [24] = test: Cell cycle arrest in human HCT15 cells assessed as ROS-stimulated accumulation at G2/M phase after 24 hrs by propidium iodide based FACS flow cytometry in presence of L-ascorbic acid; assay type: functional
HCT-15 [25] = test: Cell cycle arrest in human HCT15 cells assessed as ROS-stimulated accumulation at G2/M phase after 24 hrs by propidium iodide based FACS flow cytometry in presence of alpha-tocopherol; assay type: functional
HCT-15 [26] = test: Cytotoxicity against human HCT15 cells assessed as growth inhibition after 72 hrs by WST-8 assay; assay type: functional, cell-based
HT-29 [27] = test: Cell cycle arrest in human HT-29 cells assessed as ROS-stimulated accumulation at G2/M phase after 24 hrs by propidium iodide based FACS flow cytometry in presence of PEG-penetreated catalase; assay type: functional
Summary of the method: as §1

HCT-116 [28] = test: Cell cycle arrest in human HCT116 cells assessed as ROS-stimulated accumulation at G2/M phase after 24 hrs by propidium iodide based FACS flow cytometry in presence of L-ascorbic acid; assay type: functional
HT-29 [29] = test: Upregulation of p21 gene expression in human HT-29 cells at > 250 uM after 24 hrs by Western blotting; assay type: functional, cell-based
Summary of the method: as §4

HCT-116 [30] = test: Cytotoxicity against human HCT116 cells assessed as growth inhibition after 72 hrs by WST-8 assay; assay type: functional, cell-based
HT-29 [31] = test: Cytotoxicity against human HT-29 cells assessed as dead cells at > 31.3 uM after 72 hrs by […]; assay type: functional
Summary of the method: as §2

**Q.** With `COc1cccc(/C=C/C(C)=O)c1O` as the molecule, how does the Activity (HT-29 [1]) read?
**A.** Active

**Q.** And the Activity (HT-29 [2])?
**A.** Active

**Q.** What about the “growth inhibition (GI)” value (HT-29 [3]) of the same molecule?
**A.** Active

**Q.** How did the Activity (HT-29 [4]) turn out when `COc1cc(/C=C/C(C)=O)ccc1O` [DEHYDROZINGERONE] was run?
**A.** Active

**Q.** And the Activity (HT-29 [5])?
**A.** Active

**Q.** And the Activity (HT-29 [6])?
**A.** 22%

**Q.** And the Activity (HT-29 [7])?
**A.** inactive

**Q.** And the Activity (HT-29 [8])?
**A.** 11%

**Q.** What about the Activity (HT-29 [9]) of the same molecule?
**A.** inactive

**Q.** What about the Activity (HT-29 [10]) of the same molecule?
**A.** Active

**Q.** And the Activity (HCT-15 [11])?
**A.** inactive

**Q.** What about the Activity (HT-29 [12]) of the same molecule?
**A.** Active

**Q.** What about the Activity (HCT-116 [13]) of the same molecule?
**A.** inactive

**Q.** And the Activity (HT-29 [14])?
**A.** inactive

**Q.** What about the Activity (HCT-116 [15]) of the same molecule?
**A.** Active

**Q.** And the Activity (HT-29 [16])?
**A.** inactive

**Q.** And the Activity (HT-29 [17])?
**A.** inactive

**Q.** And the Activity (HT-29 [18])?
**A.** Active

**Q.** What about the Activity (HT-29 [19]) of the same molecule?
**A.** Active

**Q.** And the Activity (WI-38 [20])?
**A.** Toxic

**Q.** And the “fold change (FC)” value (HT-29 [21])?
**A.** 2

**Q.** And the Activity (HT-29 [22])?
**A.** 37%

**Q.** And the Activity (WI-38 [23])?
**A.** Toxic

**Q.** What about the Activity (HCT-15 [24]) of the same molecule?
**A.** Active

**Q.** And the Activity (HCT-15 [25])?
**A.** Active

**Q.** What about the “growth inhibition (GI)” value (HCT-15 [26]) of the same molecule?
**A.** Active

**Q.** What about the Activity (HT-29 [1]) of the same molecule?
**A.** Active

**Q.** What about the Activity (HT-29 [2]) of the same molecule?
**A.** Active

**Q.** What about the Activity (HT-29 [27]) of the same molecule?
**A.** Active

**Q.** And the Activity (HCT-116 [28])?
**A.** Active

**Q.** What about the Activity (HT-29 [29]) of the same molecule?
**A.** Active

**Q.** And the “growth inhibition (GI)” value (HT-29 [3])?
**A.** Active

**Q.** What about the “growth inhibition (GI)” value (HCT-116 [30]) of the same molecule?
**A.** Active

**Q.** For `COc1cc(/C=C/C(=O)CC(=O)/C=C/c2ccc(O)c(OC)c2)ccc1O` [CURCUMIN], which Activity (HT-29 [31]) is on record?
**A.** 84%

**Q.** What about the Activity (HT-29 [8]) of the same molecule?
**A.** 45%

**Q.** With `COc1ccc(/C=C/C(C)=O)cc1O` as the molecule, how does the Activity (HT-29 [1]) read?
**A.** Active

**Q.** And the Activity (HT-29 [2])?
**A.** Active

**Q.** And the “growth inhibition (GI)” value (HT-29 [3])?
**A.** Active
